From ChEMBL document CHEMBL4414663, “Pyrazole-4-Carboxamide (YW2065): A Therapeutic Candidate for Colorectal Cancer via Dual Activities of Wnt/β-Catenin Signaling Inhibition and AMP-Activated Protein Kinase (AMPK) Activation” (J Med Chem, 2019)
Calls of active or inactive are those of the source. No cut-off for these calls is given here.

Tests used:
[1] = Inhibition of Wnt/beta-Catenin signaling (unknown origin) expressed in recombinant human Wnt-3a-induced Wnt-HEK293 cells incubated for 24 hrs by luciferase reporter gene assay; assay type: cell-based
How it was run: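 Stably transfected Wnt-HEK293 cells, 2000/well in DMEM + 10% FBS, incubated overnight at 37 °C. Compounds pin-transferred, then recombinant human Wnt-3a added (200 ng/mL stock); unstimulated control wells received medium. After 24 h at 37 °C, ONE-Glo luminescence read after 30 min at room temperature; CellTiter-Fluor viability read in parallel. IC50 reported as mean ± SD of three independent experiments.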

[2] = tested on: SW480; assay: Growth inhibition of human SW480 cells by Cell-titer-fluor reagent based assay; assay type: functional
[3] = tested on: HEK293; assay: Induction of Axin-1 protein expression in recombinant human Wnt-3a-induced Wnt-HEK293 cells at 1 uM by fluorescence microscopy; assay type: functional, cell-based
How it was run: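 HEK293 cells treated at 1 µM, stained with anti-Axin-1 antibody and DAPI, imaged by fluorescence microscopy.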

[4] = target: T1, AMP-activated protein kinase, AMPK (Homo sapiens) (UniProt P54646+O43741+P54619+Q9UGJ0+Q9Y478+Q13131+Q9UGI9); assay: Activation of AMPK in HEK293 cells with Axin-1 knockdown assessed as increase in AMPK phosphorylation at T172 residue at 10 uM incubated for 24 hrs by Western blot analysis; assay type: cell-based
[5] = Inhibition of Wnt/beta-Catenin signaling in human SW620 cells incubated for 24 hrs by TCF/LEF dual-luciferase reporter assay; assay type: cell-based; conditions: SW-620, 24 h
How it was run: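 SW480 or SW620 cells seeded at 200,000/well and transiently transfected 24 h later with TOPflash firefly luciferase plus pRLTK-Renilla using lipofectamine 2000. After 16 h the medium was replaced with compound at a range of concentrations, three replicates each. Dual firefly/Renilla luciferase read 24 h later.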

[6] = organism: Homo sapiens; assay: Inhibition of Wnt/beta-Catenin signaling in human SW620 cells assessed as reduction in S100A4 mRNA expression at 10 uM incubated for 24 hrs by real-time PCR analysis; assay type: cell-based
How it was run: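 SW620 cells (RPMI 1640, 10% FBS) in 6-well plates, incubated 24 h, then treated with compound at several concentrations, three replicates each, for 24 h. Total RNA isolated with Trizol/phenol-chloroform; 2 µg reverse transcribed; Wnt target gene mRNA quantified by PCR.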

[7] = target: T1, AMP-activated protein kinase, AMPK (Homo sapiens); assay: Activation of AMPK in human SW620 cells assessed as increase in ACC phosphorylation incubated for 24 hrs by Western blot analysis; assay type: cell-based
How it was run: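 SW620 cells in RPMI 1640 with 10% FBS, treated over a concentration range. Lysed in RIPA with protease inhibitors, 20 µL of 2 mg/mL protein run on 7.5% SDS-PAGE, transferred to nitrocellulose, blocked in 5% BSA. Rabbit primaries (Axin-1, ACC, pACC, AMPK, pAMPK at 1:1,000; β-actin 1:2,000) overnight at 4 °C, HRP secondary 1:8000 for 2 h, ECL.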

[8] = tested on: SW-620; assay: Induction of apoptosis in human SW620 cells incubated for 48 hrs by AAD-7 and FITC-annexin-V staining based flow cytometry; assay type: functional, cell-based
How it was run: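 Cells treated with a range of concentrations or DMSO for 48 h. Stained with FITC annexin V/7-AAD and analysed by flow cytometry.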

[9] = tested on: HT-29; assay: Induction of apoptosis in human HT-29 cells incubated for 48 hrs by AAD-7 and FITC-annexin-V staining based flow cytometry; assay type: functional, cell-based
[10] = tested on: SW-620; assay: Induction of apoptosis in human SW620 cells assessed as late apoptotic cells level at 1 uM incubated for 48 hrs by AAD-7 and FITC-annexin-V staining based flow cytometry (reference value: 7.6%); assay type: functional
[11] = tested on: SW-620; assay: Induction of apoptosis in human SW620 cells assessed as viable cells level at 3 uM incubated for 48 hrs by AAD-7 and FITC-annexin-V staining based flow cytometry (reference value: 73.8%); assay type: functional
[12] = tested on: SW-620; assay: Induction of apoptosis in human SW620 cells assessed as necrotic cells level at 3 uM incubated for 48 hrs by AAD-7 and FITC-annexin-V staining based flow cytometry (reference value: 0.027%); assay type: functional
[13] = target: Glycogen synthase kinase-3 alpha (Homo sapiens) (UniProt P49840); assay: Inhibition of GSK3A (unknown origin) at 1000 nM relative to control
Chain of Glycogen synthase kinase-3 alpha (Homo sapiens) (P49840 2-483 limits assumed): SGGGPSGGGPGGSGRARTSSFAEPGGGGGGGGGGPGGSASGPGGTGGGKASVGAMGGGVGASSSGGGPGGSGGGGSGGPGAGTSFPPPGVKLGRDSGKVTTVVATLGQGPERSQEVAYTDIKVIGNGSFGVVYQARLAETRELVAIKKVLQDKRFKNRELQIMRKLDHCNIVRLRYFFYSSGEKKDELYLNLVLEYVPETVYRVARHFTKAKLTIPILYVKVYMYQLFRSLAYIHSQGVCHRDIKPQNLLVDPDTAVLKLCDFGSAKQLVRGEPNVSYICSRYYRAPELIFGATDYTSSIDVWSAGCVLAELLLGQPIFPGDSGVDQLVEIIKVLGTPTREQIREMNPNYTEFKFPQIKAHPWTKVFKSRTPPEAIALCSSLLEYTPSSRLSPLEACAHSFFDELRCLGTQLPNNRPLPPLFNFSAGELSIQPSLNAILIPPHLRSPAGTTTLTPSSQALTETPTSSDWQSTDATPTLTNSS
How it was run: (§1)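 Single-concentration screen at 1000 nM against a 273-kinase panel, reported as percent inhibition.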

[14] = target: Mitogen-activated protein kinase kinase kinase kinase 4 (Homo sapiens) (UniProt O95819); assay: Inhibition of MAP4K4 (unknown origin) at 1000 nM relative to control; how it was run: as §1
Chain of Mitogen-activated protein kinase kinase kinase kinase 4 (Homo sapiens) (O95819 2-1239 limits assumed): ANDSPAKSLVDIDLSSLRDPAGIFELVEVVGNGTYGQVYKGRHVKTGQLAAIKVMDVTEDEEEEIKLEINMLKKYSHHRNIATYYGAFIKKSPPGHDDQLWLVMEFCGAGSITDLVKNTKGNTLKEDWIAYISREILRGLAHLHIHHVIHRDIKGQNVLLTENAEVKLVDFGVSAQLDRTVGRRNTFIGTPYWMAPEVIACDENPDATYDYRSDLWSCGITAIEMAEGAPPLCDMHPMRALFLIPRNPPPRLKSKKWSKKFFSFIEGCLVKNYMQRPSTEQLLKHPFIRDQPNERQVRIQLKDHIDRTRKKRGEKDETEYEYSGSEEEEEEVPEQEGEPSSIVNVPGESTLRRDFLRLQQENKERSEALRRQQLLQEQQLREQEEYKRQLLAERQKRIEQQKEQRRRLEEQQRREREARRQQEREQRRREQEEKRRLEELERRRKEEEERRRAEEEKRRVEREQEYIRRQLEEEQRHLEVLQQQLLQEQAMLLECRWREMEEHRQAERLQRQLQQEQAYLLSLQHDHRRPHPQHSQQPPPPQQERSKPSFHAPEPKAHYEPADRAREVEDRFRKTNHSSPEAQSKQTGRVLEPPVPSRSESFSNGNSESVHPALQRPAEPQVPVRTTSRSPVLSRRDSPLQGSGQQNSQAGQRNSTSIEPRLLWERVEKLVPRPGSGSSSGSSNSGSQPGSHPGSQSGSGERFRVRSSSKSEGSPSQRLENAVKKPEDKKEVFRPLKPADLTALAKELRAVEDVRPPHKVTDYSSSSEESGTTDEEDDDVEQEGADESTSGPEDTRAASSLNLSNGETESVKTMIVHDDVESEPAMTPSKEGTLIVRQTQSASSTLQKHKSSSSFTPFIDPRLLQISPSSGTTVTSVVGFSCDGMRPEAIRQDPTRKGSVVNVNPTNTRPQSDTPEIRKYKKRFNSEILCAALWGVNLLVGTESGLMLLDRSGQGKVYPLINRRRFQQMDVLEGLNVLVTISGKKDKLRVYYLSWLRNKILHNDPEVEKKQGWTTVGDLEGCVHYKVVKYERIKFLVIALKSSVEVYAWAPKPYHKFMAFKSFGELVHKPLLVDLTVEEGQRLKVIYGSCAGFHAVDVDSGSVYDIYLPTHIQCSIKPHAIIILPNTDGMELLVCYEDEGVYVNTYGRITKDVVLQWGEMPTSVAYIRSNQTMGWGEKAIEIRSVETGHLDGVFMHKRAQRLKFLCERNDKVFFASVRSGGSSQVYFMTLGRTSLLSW

[15] = target: Maternal embryonic leucine zipper kinase (Homo sapiens) (UniProt Q14680); assay: Inhibition of MELK (unknown origin) at 1000 nM relative to control; how it was run: as §1
Chain of Maternal embryonic leucine zipper kinase (Homo sapiens) (Q14680 whole entry, looked up): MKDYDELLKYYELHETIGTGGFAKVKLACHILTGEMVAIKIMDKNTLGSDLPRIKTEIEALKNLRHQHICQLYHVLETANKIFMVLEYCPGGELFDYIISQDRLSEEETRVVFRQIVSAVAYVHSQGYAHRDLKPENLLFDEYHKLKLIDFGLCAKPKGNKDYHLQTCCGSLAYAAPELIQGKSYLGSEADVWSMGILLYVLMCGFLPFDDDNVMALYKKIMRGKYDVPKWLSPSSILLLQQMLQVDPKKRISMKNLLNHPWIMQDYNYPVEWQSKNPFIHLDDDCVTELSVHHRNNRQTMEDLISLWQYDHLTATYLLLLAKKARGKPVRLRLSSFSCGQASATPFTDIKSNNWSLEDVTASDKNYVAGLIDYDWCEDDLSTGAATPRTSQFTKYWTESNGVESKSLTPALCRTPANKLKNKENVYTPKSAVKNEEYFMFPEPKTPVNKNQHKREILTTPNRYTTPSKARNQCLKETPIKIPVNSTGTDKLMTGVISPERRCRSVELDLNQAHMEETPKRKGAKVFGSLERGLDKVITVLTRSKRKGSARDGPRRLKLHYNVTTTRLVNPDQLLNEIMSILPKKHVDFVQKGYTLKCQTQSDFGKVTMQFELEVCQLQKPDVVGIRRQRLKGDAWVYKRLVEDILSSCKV

[16] = target: Proto-oncogene tyrosine-protein kinase Src (Homo sapiens) (UniProt P12931); assay: Inhibition of SRC (unknown origin) at 1000 nM relative to control; how it was run: as §1
Chain of Proto-oncogene tyrosine-protein kinase Src (Homo sapiens) (P12931 2-536 limits assumed): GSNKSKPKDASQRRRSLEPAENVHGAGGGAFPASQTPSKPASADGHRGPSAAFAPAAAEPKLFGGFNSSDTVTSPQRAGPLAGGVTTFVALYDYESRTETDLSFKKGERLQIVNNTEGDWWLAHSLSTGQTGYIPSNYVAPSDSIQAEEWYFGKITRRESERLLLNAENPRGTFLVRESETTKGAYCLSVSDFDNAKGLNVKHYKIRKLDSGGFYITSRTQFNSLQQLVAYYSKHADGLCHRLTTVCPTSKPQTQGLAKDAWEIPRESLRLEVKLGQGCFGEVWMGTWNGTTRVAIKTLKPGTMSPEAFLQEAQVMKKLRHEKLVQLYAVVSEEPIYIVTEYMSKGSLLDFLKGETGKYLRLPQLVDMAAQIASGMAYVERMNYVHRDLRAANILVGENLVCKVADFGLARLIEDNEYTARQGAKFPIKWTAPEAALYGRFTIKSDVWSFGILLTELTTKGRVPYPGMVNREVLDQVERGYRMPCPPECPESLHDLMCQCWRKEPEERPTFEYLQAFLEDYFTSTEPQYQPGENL

[17] = Tmax in C57BL/6J mouse at 5 mg/kg, po by UPLC-MS analysis; assay type: ADME, organism-based; conditions: in vivo
How it was run: (§2)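 Male C57BL/6J mice, 2–3 months old, 23–26 g. Single 5 mg/kg dose in 5% Kolliphor in saline, IV (n = 3) or oral gavage (n = 5). Tail-vein blood taken at 0.25, 0.5, 1, 4, 8 and 12 h and centrifuged to plasma. Analysed by LC-MS/MS (QTRAP 4000, C18 column); parameters from non-compartmental analysis.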

[18] = Oral bioavailability in C57BL/6J mouse at 5 mg/kg by UPLC-MS analysis; assay type: ADME, organism-based; conditions: in vivo; how it was run: as §2
[19] = tested on: SW-620; assay: Antitumor activity against human SW620 cells xenografted in nude mouse assessed as reduction in tumor volume at 50 mg/kg, ip QD for 32 consecutive days relative to control; assay type: functional; set-up: scale not given: the % may be the effect or the level left
How it was run: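 Six-week-old nude mice injected subcutaneously with 2×10^6 SW620 cells. Randomised at mean tumor volume 100–200 mm³ (n=6/group). Given 10 or 50 mg/kg ip daily for 32 consecutive days; vehicle 10% DMSO, 10% Kolliphor, 80% saline. Tumor volume measured every other day. Tumors weighed after euthanasia at day 32. t test against vehicle.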

[20] = Toxicity in C57BL/6 mouse assessed as effect on total protein level at 100 mg/kg/day, ip for 21 days; assay type: organism-based; conditions: in vivo, 504 h
[21] = tested on: Mus musculus; assay: Inhibition of Wnt/beta-Catenin signaling in nude mouse xenografted with human SW620 cells assessed as reduction in Axin-2 mRNA expression at 50 mg/kg, ip QD for 32 consecutive days by RT-PCR analysis; assay type: organism-based; conditions: in vivo
How it was run: (§3)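 Six-week-old nude mice implanted subcutaneously in the right flank with 2×10^6 SW620 cells. Randomized at mean tumor volume 100–200 mm³, n = 6/group. Dosed IP once daily for 32 days at 10 or 50 mg/kg, or vehicle (10% DMSO, 10% Kolliphor, 80% saline). Tumors collected at day 32; Axin-2, MMP-7 and S100A4 expression measured by RT-PCR.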

[22] = tested on: Mus musculus; assay: Inhibition of Wnt/beta-Catenin signaling in nude mouse xenografted with human SW620 cells assessed as reduction in S100A4 mRNA expression at 50 mg/kg, ip QD for 32 consecutive days by RT-PCR analysis; assay type: organism-based; conditions: in vivo; how it was run: as §3

IC50 [1]: 2.3 nM | GI50 [2]: 2400 nM | Activity [4]: inactive | IC50 [5]: 0.194 nM | Activity [7]: Dose-dependent effect | inhibition [13]: Active | inhibition [14]: Active | inhibition [15]: Active | inhibition [16]: Active | Tmax [17]: 18 min | bioavailability [18]: 22.9% | inhibition (INH) [21]: Active | inhibition (INH) [22]: Active
SMILES: Cc1c(C(=O)Nc2ccc3ccccc3n2)cnn1-c1ccccc1Br
Activity [3]: Active | inhibition [6]: Active | Activity [8]: Dose-dependent effect | Activity [9]: Dose-dependent effect | Activity [10]: 9.43% | Activity [11]: 45% | Activity [12]: 0.048% | Activity [19]: 49% | Activity [20]: Non-Toxic
